This note sets out measurements from ChEMBL document CHEMBL1126276, “Synthesis and antimalarial properties of 1-imino derivatives of 7-chloro-3-substituted-3,4-dihydro-1,9(2H,10H)-acridinediones and related structures” (J Med Chem, 1992).

Assay type in all cases: functional
Assay [1] deals with Plasmodium berghei. Put plainly: Antimalarial activity in Plasmodium berghei infected mice (Mus musculus) after 160 mg/kg subcutaneous dose. Put shortly: (§1)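 […] in mice infected with a normal drug-sensitive P. berghei strain. Compound dissolved or suspended in sesame or peanut oil, given as a single subcutaneous dose 72 h postinfection.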
The test system of assay [2] is Plasmodium berghei. In words: (§2) Antimalarial activity in Plasmodium berghei infected mice (Mus musculus) after 80 mg/kg subcutaneous dose. In short, it runs like this:
(§3)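 Normal drug-sensitive P. berghei strain in mice. Compound dissolved or suspended in sesame or peanut oil, given parenterally as a single subcutaneous dose 72 h postinfection.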

The subject of assay [3] is Plasmodium berghei. In words: Antimalarial activity in Plasmodium berghei infected mice (Mus musculus) after subcutaneous 320 mg/kg dose. Put shortly:
as §3

The test system of assay [4] is Plasmodium berghei. The assay is described as §2. In short, it runs like this: as §1
The source holds these as a separate data set.

The test system of assay [5] is Plasmodium berghei. Put plainly: Antimalarial activity in Plasmodium berghei infected mice (Mus musculus) after 20 mg/kg subcutaneous dose. In short, it runs like this:
as §1

In assay [6] the test system is Plasmodium berghei. Put plainly: Antimalarial activity in Plasmodium berghei infected mice (Mus musculus) after subcutaneous 640 mg/kg dose. In short, it runs like this: as §3
Assay [7] deals with Plasmodium berghei. In words: (§4) Antimalarial activity in Plasmodium berghei infected mice (Mus musculus) after 40 mg/kg subcutaneous dose. Put shortly: as §1
In assay [8] the test system is Plasmodium berghei. Put plainly: Antimalarial activity in Plasmodium berghei infected mice (Mus musculus) after subcutaneous 160 mg/kg dose. In short, it runs like this: as §3
Assay [9] deals with Plasmodium berghei. Described as §4. Put shortly: as §3
The source holds these as a separate data set.

The structures appear in SMILES notation.

In the case of `O=c1c2c(n(O)c3ccc(Cl)cc13)CC(c1ccc(Cl)c(Cl)c1)C/C2=N\CCCN(CCO)CCO` (stereo not given), the “Delta mean survival time” value in the assay with Plasmodium berghei [1] amounted to 10.6; with Plasmodium berghei [4], 7.9; with Plasmodium berghei [5], 1.2; with Plasmodium berghei [7], 5.6. Also, the “No. of cured mice” value in the assay with Plasmodium berghei [2] is reported as 1; in the assay on Plasmodium berghei [3] it was 5; in the assay with Plasmodium berghei [6], 5; with Plasmodium berghei [8] it was 4.
Turning to `CCN(CC/N=C1\CC(c2ccc(Cl)c(Cl)c2)Cc2c1c(=O)c1cc(Cl)ccc1n2O)CC(C)(C)O` (stereo not given), the “No. of cured mice” value worked out at 4 in the assay with Plasmodium berghei [2], 5 with Plasmodium berghei [3] and 5 with Plasmodium berghei [8]. The “Delta mean survival time” value in the assay on Plasmodium berghei [4] is 8; in the assay on Plasmodium berghei [5], 6.3; with Plasmodium berghei [7], 8.2.
As to `CCCCNC(CC)C/N=C1\CC(c2cccc(C(F)(F)F)c2)Cc2c1c(=O)c1cc(Cl)ccc1n2O` (stereo not given), the “No. of cured mice” value was 1 in the assay with Plasmodium berghei [2], 5 with Plasmodium berghei [3], 5 in the assay with Plasmodium berghei [6] and 5 in the assay with Plasmodium berghei [8]. Further, the “Delta mean survival time” value in the assay on Plasmodium berghei [4] came to 10.9; in the assay with Plasmodium berghei [5] it was 5.6; with Plasmodium berghei [7] it was 6.8.
Turning to `CN(C)CCC/N=C1\CC(c2ccccc2C(F)(F)F)Cc2c1c(=O)c1cc(Cl)ccc1n2O` (stereo not given), the “Delta mean survival time” value with Plasmodium berghei [1] is 8; in the assay with Plasmodium berghei [4], 7.5; in the assay with Plasmodium berghei [7], 5.8. Moreover, the “No. of cured mice” value in the assay on Plasmodium berghei [2] was found to be 1; in the assay on Plasmodium berghei [3], 5; in the assay with Plasmodium berghei [6], 5; in the assay on Plasmodium berghei [8], 4.
With `CCN(CC)CCC/N=C1\CC(c2ccc(Cl)c(Cl)c2)Cc2c1c(=O)c1cc(Cl)ccc1n2O` (stereo not given), the “Delta mean survival time” value with Plasmodium berghei [1] amounted to 12.7; in the assay with Plasmodium berghei [4], 11.7; in the assay with Plasmodium berghei [5], 5.8; in the assay with Plasmodium berghei [7] it was 3.5. The “No. of cured mice” value in the assay on Plasmodium berghei [2] is 2; in the assay on Plasmodium berghei [3], 5; in the assay on Plasmodium berghei [6] it was 5; in the assay with Plasmodium berghei [8], 4.
For the compound `CC(C/N=C1\CC(c2ccc(C(F)(F)F)cc2)Cc2nc3ccc(Cl)cc3c(O)c21)N(C)C` (stereo not given), the “No. of cured mice” value in the assay with Plasmodium berghei [9], in the assay with Plasmodium berghei [6] and in the assay on Plasmodium berghei [8] was 5 each time.
As for `NCC/N=C1\CC(c2ccc(Cl)cc2Cl)Cc2nc3ccc(Cl)cc3c(O)c21` (stereo not given), the “No. of cured mice” value with Plasmodium berghei [9], with Plasmodium berghei [6] and in the assay with Plasmodium berghei [8] was 5 each time.
Turning to `CCCCNCCC/N=C1\CC(c2ccc(Cl)c(Cl)c2)Cc2c1c(=O)c1cc(Cl)ccc1n2O` (stereo not given), the “Delta mean survival time” value turned out to be 10.6 with Plasmodium berghei [1], 9.1 in the assay with Plasmodium berghei [4], 4.4 in the assay with Plasmodium berghei [5] and 9.4 with Plasmodium berghei [7]. In addition, the “No. of cured mice” value in the assay on Plasmodium berghei [2] was found to be 1; in the assay on Plasmodium berghei [3] it was 5; with Plasmodium berghei [6], 5; in the assay on Plasmodium berghei [8], 4.
Turning to `CN(C)CCC/N=C1/c2c([nH]c3ccc(Cl)cc3c2=O)CC(c2ccc(Cl)c(Cl)c2)C1c1ccccc1` (stereo not given), the “Delta mean survival time” value with Plasmodium berghei [1] came out at 12.2; in the assay with Plasmodium berghei [4] it was 14.2; with Plasmodium berghei [5], 3.1; in the assay on Plasmodium berghei [7], 7.7. Further, the “No. of cured mice” value was determined as 1 in the assay on Plasmodium berghei [2], 5 with Plasmodium berghei [3], 5 in the assay on Plasmodium berghei [6] and 2 in the assay with Plasmodium berghei [8].
As for `CC1C(=O)c2c(n(O)c3ccc(Cl)cc3c2=O)CC1c1ccc(C(F)(F)F)cc1` (stereo not given), the “No. of cured mice” value in the assay with Plasmodium berghei [2] is on record as 2; in the assay on Plasmodium berghei [3], 5; with Plasmodium berghei [6], 5; in the assay with Plasmodium berghei [8], 5. Besides, the “Delta mean survival time” value is listed as 14.1 in the assay with Plasmodium berghei [4], 5.2 with Plasmodium berghei [5] and 7.8 in the assay on Plasmodium berghei [7].
